# PLCg1 inh: PLC-gamma1 (human) inhibition, primary screen. P19174. purified PLC-gamma1, fluorogenic substrate, fluorescence. inhibition, % at 12.2 µM. hit rate 0.84% among 370,000; in the data active = inhibition above about 9.5%
# PLC-beta3 inh: inhibitors of human phospholipase C beta3. Q01970. Purified PLC-beta3, fluorogenic substrate, fluorescence. hit rate 0.18% among 370,000. inhibition, % at 12.2 µM; in the data active = inhibition above about 11%
# Tb MetRS inh: blocks T. brucei methionyl-tRNA synthetase activity | AID 624268 | purified T. brucei MetRS, ATP depletion, Kinase-Glo luminescence | hit rate 0.4% among 360,000 | inhibition, % at 11.9 µM;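 active = inhibition above a per-plate cutoff of the control wells' mean inhibition plus 3 SD, cut at about 5.5% in these data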
#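 Test system: purified T. brucei MetRS enzyme. Also added: ATP, methionine and E. coli bulk tRNA substrates. Compound: 11.9 µM single point. Schedule: 15 min enzyme-compound preincubation, 2 h reaction, 10 min detection, 25 °C. Signal: luciferase luminescence of residual ATP, Kinase-Glo. Evaluation: percent inhibition versus plate control medians. Controls: DMSO wells, low control.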
# DAGLB inh: blocks human DAGLB lipase activity; hit rate 0.059% among 340,000; inhibition, % at 5.17 µM; HEK293T DAGLB membrane lysate, EnzChek fluorogenic substrate; in the data active = inhibition above about 34%
# Target sequence (Q8NCG7 whole entry, looked up): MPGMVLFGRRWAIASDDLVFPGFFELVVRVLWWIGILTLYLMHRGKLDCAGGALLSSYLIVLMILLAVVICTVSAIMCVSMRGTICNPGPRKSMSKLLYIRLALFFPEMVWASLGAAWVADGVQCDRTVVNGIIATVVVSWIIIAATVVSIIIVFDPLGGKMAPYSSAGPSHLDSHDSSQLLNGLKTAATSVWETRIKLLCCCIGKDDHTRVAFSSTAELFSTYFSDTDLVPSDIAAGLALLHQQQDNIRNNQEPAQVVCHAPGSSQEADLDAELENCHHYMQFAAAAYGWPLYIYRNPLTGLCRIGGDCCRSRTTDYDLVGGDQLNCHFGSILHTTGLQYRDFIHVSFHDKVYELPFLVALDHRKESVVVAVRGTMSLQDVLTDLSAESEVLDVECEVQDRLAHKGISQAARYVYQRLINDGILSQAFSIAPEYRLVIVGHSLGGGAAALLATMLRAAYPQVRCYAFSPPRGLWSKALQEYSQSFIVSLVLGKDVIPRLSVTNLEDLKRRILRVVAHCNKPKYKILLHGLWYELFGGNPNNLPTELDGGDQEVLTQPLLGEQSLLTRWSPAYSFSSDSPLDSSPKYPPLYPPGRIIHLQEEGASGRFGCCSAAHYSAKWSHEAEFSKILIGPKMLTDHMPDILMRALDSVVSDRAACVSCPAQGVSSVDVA
# sPLA2-III inh: Blocks human group III sPLA2 activity. QFRET BODIPY PC-A2 liposome hydrolysis, fluorescence. Q9NZ20. AID 743126. hit rate 0.56% among 370,000. inhibition, % at 12.2 µM;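 active = inhibition above mean plus 3 SD of compounds lying within the high and low control bounds, cut at about 19% in these data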
# sPLA2 confirm: human GIII-sPLA2 inhibition, confirmation | recombinant hGIII-sPLA2, BODIPY PC-A2 QFRET fluorescence | hit rate 34% among 2,000 | shares compounds with sPLA2-III inh | AID 743280 | inhibition, % at 12.2 µM;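 active = mean inhibition across triplicates above the hit cutoff set in the earlier primary screen, cut at about 19% in these data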
# BODIPY interf: counter-screen for HGIII-sPLA2 inhibitors: 535nm fluorescence interference; AID 743282; hit rate 8.5% among 2,000; inhibition, % at 12.2 µM; BODIPY FL product fluorescence interference, QFRET; shares compounds with sPLA2-III inh;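 active = average inhibition above the solvent-only control mean plus 3 SD, cut at about 6% in these data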
# 535nm interf DR: interferes with 535nm fluorescence in dose response counter-screen | IC50, µM | shares compounds with sPLA2-III inh | 240 tested, under 10 active | BODIPY FL product fluorescence interference, cell-free;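 active = IC50 at or below 10 µM; inactive = IC50 above 10 µM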
# Numbers stand for hits; i = inactive; nt = not tested or not shown. Hits are enriched below; roughly 1.9% of the tested compounds scored in any of these assays.
SMILES,PLCg1 inh,PLC-beta3 inh,Tb MetRS inh,DAGLB inh,sPLA2-III inh,sPLA2 confirm,BODIPY interf,others
Nc1c(Br)c(=O)[nH]c(=O)n1-c1ccccc1,i,i,i,i,i,nt,nt,
CCCCOc1ccc(C(=O)n2ccc3ccc(-c4ccc5ccn(Cc6ccccc6)c5c4)cc32)cc1,i,i,nt,nt,i,nt,nt,
Cc1ccc(Nc2n[nH]c(=S)s2)cc1,i,i,i,i,24,34,i,535nm interf DR=i
CCC(=O)Nc1ccc(NC(=O)C23CC4CC(CC(C4)C2)C3)cn1,i,i,i,i,i,nt,nt,
Cc1ccccc1C(=O)N=c1sccn1C,i,i,i,i,i,nt,nt,
CCN(CC)S(=O)(=O)c1cccc(C(=O)N/N=C/c2cc(OC)c(O)c(OC)c2)c1,i,i,i,i,i,nt,nt,
COc1ccc(C(C)=NNC(=O)c2cccc(S(=O)(=O)N3CCCC3)c2)cc1,i,i,i,i,i,nt,nt,
N#CCC[C@@H]1CC[C@]2(CCCN(C(=O)c3ccccc3)C2)O1,i,i,nt,nt,i,nt,nt,
Cc1cc(C)c2nc(NNC(=O)c3ccc(S(=O)(=O)N4CCc5ccccc5C4)cc3)sc2c1,i,i,i,i,50,36,i,
NS(=O)(=O)c1ccc(F)c(C(=O)O)c1,i,i,i,i,26,i,i,
Cc1cc(C)c2nc(SCC(=O)NCCC3=CCCCC3)cc(C)c2c1,i,i,i,i,20.7,i,i,
CN(C)S(=O)(=O)c1cccc(NC(=O)c2ccc(Sc3nncn3C)c([N+](=O)[O-])c2)c1,i,i,i,i,i,nt,nt,
CCOC1=CC2=C(C(=O)C(Cl)=CC2=O)[C@@H]2CN(S(=O)(=O)c3ccc(C)cc3)[C@@H](c3ccccc3)[C@H]12,i,i,i,nt,30.7,69.2,11.3,
CCOC(=O)c1c(CSC(=N)N)n(-c2ccc(C)cc2)c2cc(Br)c(OC(C)=O)cc12,i,i,i,i,25.5,i,i,
C=CCNc1cccc2c1S(=O)(=O)N[C@H](CC(C)C)CO2,i,i,nt,nt,i,nt,nt,
C[C@@H]1ON(C)[C@H]2C[C@H]3c4cc(Br)ccc4CCN3C[C@@H]12,i,i,nt,nt,i,nt,nt,
FC(F)(F)c1ccccc1CN1CCCc2nc(-c3ccc(Br)cc3)ccc21,i,i,nt,nt,22.2,i,i,
Clc1cccc(N2CCN(CCCN3CCN(c4ccccc4)CC3)CC2)c1,i,i,i,i,i,nt,nt,
S=C(NCc1ccccc1)Nc1cccc(Cl)c1,i,i,i,i,i,nt,nt,
O=C(NC1CC1)C1=NOC(CNc2ncc(C(F)(F)F)cc2Cl)C1 (stereo not given),i,i,i,i,i,nt,nt,
C=CCCC(=O)N1CCC(C(=O)NCC2COc3ccccc3O2)CC1 (stereo not given),i,i,nt,nt,i,nt,nt,
CC1CCN(CC(=O)N2c3ccccc3CC2C)CC1 (stereo not given),i,i,i,i,i,nt,nt,
CC1(C)CC(=O)C(N=Nc2ccc(C(F)(F)F)cc2[N+](=O)[O-])=C(O)C1,i,i,i,nt,20,i,i,
O=C(OCC(=O)c1c[nH]c2ccccc12)c1ccc(Br)o1,nt,nt,i,i,nt,nt,nt,
CCN(CC)c1ccc(NC(=O)CSc2nnc(SCc3ccc(Cl)cc3)s2)cc1,i,i,nt,nt,i,nt,nt,
SMILES,PLCg1 inh,PLC-beta3 inh,Tb MetRS inh,DAGLB inh,sPLA2-III inh,sPLA2 confirm,BODIPY interf,others
CC(C)Oc1ccc(CC2CCC(=O)N(C)C2=O)cc1 (stereo not given),i,i,i,i,21,i,i,
CC1=NN(c2ccccc2)C(=O)C1C(=S)SC1CC(=O)NC1=O (stereo not given),i,i,i,i,i,nt,nt,
Cc1cc2c(cc1C)N(C(=O)CSc1nncn1C)C(C)(C)c1ssc(=S)c1-2,i,i,i,i,33.9,i,i,
CC1(C)CC(=O)C(N=Nc2cccc([N+](=O)[O-])c2)=C(O)C1,i,i,i,i,i,nt,nt,
COc1cc(CNC23CC4CC(CC(C4)C2)C3)ccc1OCc1ccccc1,i,i,i,i,21.6,i,i,
Cc1cc(N2CCN(c3ccccc3)CC2)n2ncnc2n1,i,i,i,i,93,i,i,
O=C(NCc1ccccc1)OC1CC2CC1[C@H]1CCCCN1C2 (stereo not given in full),i,i,nt,nt,i,nt,nt,
CNC(=S)NNC(=O)c1c(C)nc2cc(C)ccn12,i,i,i,i,19.2,i,i,
CC12CCC(C(=O)NCCCN3CCOCC3)(C(Br)C1=O)C2(C)C (stereo not given),i,i,i,i,21,i,i,
Cc1cc(C(=O)NNC(=S)NC(=O)/C=C/c2ccccc2Cl)n[nH]1,i,i,i,i,26.2,42.2,i,535nm interf DR=i
Cc1cc(C(=O)COc2ccc3ccc(=O)oc3c2)c(C)n1Cc1cccs1,i,i,i,i,21,i,i,
CCCCCCCCN1C(=O)N2Cc3ccc(C)cc3C2CS1(=O)=O (stereo not given),i,i,nt,nt,i,nt,nt,
COc1ccc(CCC(=O)NNC(=S)Nc2cccc(C(C)=O)c2)cc1,i,i,i,i,20,28,i,535nm interf DR=i
COc1ccccc1C(=O)N1CCC(Oc2cccnc2)CC1,i,i,nt,nt,i,nt,nt,
NC(=O)c1sc2nc3c(c(-c4ccco4)c2c1N)CCCC3,i,i,i,i,20,i,i,
O=C(NCCCn1ccnc1)c1ccc(Cl)cc1,i,i,i,i,21,i,i,
CCCCCCCCN1C(=O)[C@@H](CC(=O)NCC2CCCCC2)C[C@@]2(C(=O)OC)C1=C[C@H](COCc1ccccc1)O[C@@H]2C,i,i,nt,nt,i,nt,nt,
COc1ccc(S(=O)(=O)NC2CC2)cc1-n1cnnn1,i,i,i,nt,i,nt,nt,
CCNC(=O)N1CCC(c2nc3ccccc3s2)CC1,i,i,i,i,i,nt,nt,
CCCCn1c(-c2csc3c2CCC(C)C3)n[nH]c1=S (stereo not given),i,i,i,i,i,nt,nt,
Cc1ccc(C)c(NC(=O)CSc2nc3c(c(=O)n2C)SC(C)C3)c1 (stereo not given),i,i,i,i,i,nt,nt,
CCOc1ccc(CSC(=N)N)cc1,i,i,i,i,i,nt,nt,
O=C(N1CCOCC1)N1CC[C@H]2[C@H](CCCN2Cc2ccccc2)C1,i,i,nt,nt,i,nt,nt,
COc1ccccc1NC(=O)OC1CC2CC1[C@H]1CCCCN1[C@H]2C (stereo not given in full),i,i,nt,nt,i,nt,nt,
COc1ccc(/C=C2\CC3(OC(=O)c4ccccc4)CCCN2C3)cc1 (stereo not given),i,i,nt,nt,i,nt,nt,
O=C(NNc1nc(-c2ccccc2)cs1)c1ccco1,i,i,i,i,27,29,i,535nm interf DR=i
CCN(CC)C(=O)CC[C@H]1CC[C@]2(CCCN(Cc3nccn3C)C2)O1,i,i,nt,nt,i,nt,nt,
Oc1ccccc1C=NN1CCN(Cc2ccccc2)CC1,i,i,nt,nt,i,nt,nt,
CC(C)NC(=O)c1ccccc1NC(=O)/C=C/c1cccc([N+](=O)[O-])c1,i,i,i,i,23,i,i,
CCN(CC(=O)NCc1ccc(Cl)cc1)C(=O)c1oc2ccccc2c1C,i,i,i,i,i,nt,nt,

# Screens deposited in PubChem by The Scripps Research Institute Molecular Screening Center.
